Assay results as given in ChEMBL document CHEMBL4616711, “Discovery of 2,6-Dimethylpiperazines as Allosteric Inhibitors of CPS1” (ACS Med Chem Lett, 2020).
≈ marks a conversion by molar mass, not a printed value.

Key:
[1] = target: T1, Carbamoyl-phosphate synthase [ammonia], mitochondrial (Homo sapiens, UniProt P31327); assay: Allosteric inhibition of His-tagged CPS1 (unknown origin) expressed in baculovirus infected Sf21 insect cells assessed as reduction in ADP level preincubated for 20 mins followed by ATP addition measured after 60 mins by ADP-Glo assay
T1 sequence (P31327 whole entry): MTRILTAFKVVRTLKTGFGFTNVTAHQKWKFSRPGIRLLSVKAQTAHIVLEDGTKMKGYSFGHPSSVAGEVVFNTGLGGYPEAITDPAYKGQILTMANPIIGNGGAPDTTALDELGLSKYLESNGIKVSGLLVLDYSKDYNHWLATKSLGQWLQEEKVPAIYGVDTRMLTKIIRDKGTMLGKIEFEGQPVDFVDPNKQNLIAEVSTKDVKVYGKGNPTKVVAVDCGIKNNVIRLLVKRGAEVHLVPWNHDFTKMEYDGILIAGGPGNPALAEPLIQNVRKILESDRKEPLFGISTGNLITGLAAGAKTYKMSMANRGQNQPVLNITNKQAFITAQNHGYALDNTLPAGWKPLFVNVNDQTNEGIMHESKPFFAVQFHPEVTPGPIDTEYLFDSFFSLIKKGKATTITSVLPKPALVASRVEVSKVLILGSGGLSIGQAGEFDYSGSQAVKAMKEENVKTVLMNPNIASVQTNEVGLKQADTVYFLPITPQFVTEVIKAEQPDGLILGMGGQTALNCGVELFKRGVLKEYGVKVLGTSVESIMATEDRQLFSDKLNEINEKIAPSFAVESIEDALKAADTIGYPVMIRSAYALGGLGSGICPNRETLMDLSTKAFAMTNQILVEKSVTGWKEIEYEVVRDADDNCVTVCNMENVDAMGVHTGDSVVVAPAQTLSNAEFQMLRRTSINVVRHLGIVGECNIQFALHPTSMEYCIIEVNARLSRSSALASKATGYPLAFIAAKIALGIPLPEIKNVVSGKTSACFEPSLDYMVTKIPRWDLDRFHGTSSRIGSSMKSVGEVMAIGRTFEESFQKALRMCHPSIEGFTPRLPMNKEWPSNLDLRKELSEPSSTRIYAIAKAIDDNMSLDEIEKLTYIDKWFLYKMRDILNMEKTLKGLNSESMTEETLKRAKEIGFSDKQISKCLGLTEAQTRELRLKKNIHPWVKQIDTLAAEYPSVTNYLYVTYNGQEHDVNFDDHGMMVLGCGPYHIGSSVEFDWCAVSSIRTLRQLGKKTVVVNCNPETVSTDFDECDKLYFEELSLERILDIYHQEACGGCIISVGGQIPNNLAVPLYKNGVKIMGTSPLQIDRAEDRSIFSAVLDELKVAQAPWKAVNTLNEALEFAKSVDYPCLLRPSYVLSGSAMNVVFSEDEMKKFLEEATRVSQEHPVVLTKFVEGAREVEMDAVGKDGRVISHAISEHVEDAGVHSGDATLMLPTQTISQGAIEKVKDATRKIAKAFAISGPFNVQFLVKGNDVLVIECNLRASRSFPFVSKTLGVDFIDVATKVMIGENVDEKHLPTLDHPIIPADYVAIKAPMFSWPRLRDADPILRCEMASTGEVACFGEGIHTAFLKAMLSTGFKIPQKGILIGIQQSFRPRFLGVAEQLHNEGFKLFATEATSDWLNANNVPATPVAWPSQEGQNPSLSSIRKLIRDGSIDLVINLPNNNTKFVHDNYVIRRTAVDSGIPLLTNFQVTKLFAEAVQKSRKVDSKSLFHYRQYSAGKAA
In short: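 CPS1 activity read as ADP formation in the presence of inhibitor. IC50 taken as the average of at least two experimental replicates (N = 2).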

[2] = target: T1, Carbamoyl-phosphate synthase [ammonia], mitochondrial; assay: Inhibition of CPS1 in human pooled hepatocytes assessed as reduction in urea production measured after 16 hrs in presence of NH4Cl by tecan-plate reader analysis; format: cell-based
In short: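 Primary human hepatocytes given 10 mM NH4Cl together with compound over a concentration series. Urea secreted into the medium measured after 16 h. IC50 derived from the inhibition of urea production.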

[3] = Clearance in human pooled hepatocytes assessed per million cells at 1 uM measured up to 120 mins by LC-MS/MS analysis; format: ADME, cell-based, Hepatocyte; conditions: read-out: CLH
[4] = Apparent permeability across apical to basolateral membrane in human Caco2 cells at 5 uM incubated for 2 hrs by LC-MS/MS analysis; format: ADME, cell-based; conditions: Caco-2
[5] = target: Multifunctional protein CAD (Homo sapiens, UniProt P27708); assay: Inhibition of CAD (unknown origin) CSP2 activity expressed in Escherichia coli BL21 (DE3) preincubated for 20 mins followed by ATP addition measured after 60 mins by ADP-Glo assay
Chain of Multifunctional protein CAD (P27708 whole entry): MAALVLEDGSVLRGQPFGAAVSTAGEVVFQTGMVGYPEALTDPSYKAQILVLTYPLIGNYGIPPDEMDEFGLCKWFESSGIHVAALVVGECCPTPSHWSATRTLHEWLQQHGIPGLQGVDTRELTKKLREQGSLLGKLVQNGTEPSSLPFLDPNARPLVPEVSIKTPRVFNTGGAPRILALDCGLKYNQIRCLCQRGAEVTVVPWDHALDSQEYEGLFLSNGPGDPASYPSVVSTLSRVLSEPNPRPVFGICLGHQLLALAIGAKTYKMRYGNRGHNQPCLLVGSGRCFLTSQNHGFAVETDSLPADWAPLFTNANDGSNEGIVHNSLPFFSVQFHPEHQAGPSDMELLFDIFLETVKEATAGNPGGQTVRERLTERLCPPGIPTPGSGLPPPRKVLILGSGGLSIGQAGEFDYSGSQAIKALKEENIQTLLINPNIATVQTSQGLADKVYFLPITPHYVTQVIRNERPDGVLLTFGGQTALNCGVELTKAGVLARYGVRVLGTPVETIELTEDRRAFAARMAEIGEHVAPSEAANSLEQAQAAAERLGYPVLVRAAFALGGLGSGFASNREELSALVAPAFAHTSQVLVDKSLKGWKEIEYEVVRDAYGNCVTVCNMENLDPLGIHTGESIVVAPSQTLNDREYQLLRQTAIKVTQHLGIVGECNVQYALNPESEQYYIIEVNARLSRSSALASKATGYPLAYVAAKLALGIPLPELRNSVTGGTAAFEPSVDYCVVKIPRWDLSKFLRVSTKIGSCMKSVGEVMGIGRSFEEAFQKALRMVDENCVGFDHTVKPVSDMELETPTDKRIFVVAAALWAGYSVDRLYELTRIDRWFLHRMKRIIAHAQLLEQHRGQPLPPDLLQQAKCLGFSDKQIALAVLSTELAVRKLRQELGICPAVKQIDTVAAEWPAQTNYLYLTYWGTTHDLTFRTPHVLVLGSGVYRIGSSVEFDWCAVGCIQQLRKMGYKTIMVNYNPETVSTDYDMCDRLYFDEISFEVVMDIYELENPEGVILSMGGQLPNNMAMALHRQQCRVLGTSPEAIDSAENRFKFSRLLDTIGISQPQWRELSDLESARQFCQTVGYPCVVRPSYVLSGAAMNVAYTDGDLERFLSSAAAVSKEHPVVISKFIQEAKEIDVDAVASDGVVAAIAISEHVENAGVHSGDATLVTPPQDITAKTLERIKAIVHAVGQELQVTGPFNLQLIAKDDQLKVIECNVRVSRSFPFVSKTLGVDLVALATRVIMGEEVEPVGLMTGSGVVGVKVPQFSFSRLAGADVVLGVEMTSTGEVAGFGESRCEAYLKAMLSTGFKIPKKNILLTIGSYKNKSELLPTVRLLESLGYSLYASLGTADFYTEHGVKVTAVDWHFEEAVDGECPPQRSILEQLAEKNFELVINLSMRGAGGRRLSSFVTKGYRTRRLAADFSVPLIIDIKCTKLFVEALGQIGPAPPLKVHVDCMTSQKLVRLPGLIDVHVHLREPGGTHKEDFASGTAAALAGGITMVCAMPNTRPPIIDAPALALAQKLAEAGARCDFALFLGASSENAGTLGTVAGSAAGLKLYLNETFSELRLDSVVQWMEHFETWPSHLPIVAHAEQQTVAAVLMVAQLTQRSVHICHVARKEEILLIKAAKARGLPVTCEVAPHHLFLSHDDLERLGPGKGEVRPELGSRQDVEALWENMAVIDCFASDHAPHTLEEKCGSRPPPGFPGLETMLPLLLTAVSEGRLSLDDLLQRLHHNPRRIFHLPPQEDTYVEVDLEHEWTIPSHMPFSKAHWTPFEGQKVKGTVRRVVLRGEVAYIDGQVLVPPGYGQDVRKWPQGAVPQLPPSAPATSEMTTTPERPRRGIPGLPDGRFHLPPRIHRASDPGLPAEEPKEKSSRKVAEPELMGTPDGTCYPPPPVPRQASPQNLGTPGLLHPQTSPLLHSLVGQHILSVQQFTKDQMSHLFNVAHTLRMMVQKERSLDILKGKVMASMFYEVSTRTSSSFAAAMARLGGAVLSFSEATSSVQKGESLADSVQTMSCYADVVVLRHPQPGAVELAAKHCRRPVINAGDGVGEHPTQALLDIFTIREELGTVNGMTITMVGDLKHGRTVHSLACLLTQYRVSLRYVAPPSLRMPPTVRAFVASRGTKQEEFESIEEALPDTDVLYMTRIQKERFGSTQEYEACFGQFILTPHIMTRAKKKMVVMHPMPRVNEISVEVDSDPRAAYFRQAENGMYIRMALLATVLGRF

[6] = Kinetic solubility in Dulbecco's phosphate buffer saline at pH 7.4 by UPLC analysis; format: physicochemical; conditions: Dulbecco's phosphate buffered saline, read-out: Kinetic_solubility

Compound	IC50 [1] [nM]	further results
COc1ccc(C(=O)C2CCN(C(=O)c3ccc(OC)cc3F)CC2)c(F)c1	21500	–
COc1ccc(C(=O)N2[C@H](C)CN(C(=O)c3cc(NC(C)=O)ccc3F)C[C@H]2C)c(F)c1	> 66000	–
COc1ccc(C(=O)N2[C@H](C)CN(C(=O)c3cccc(OC)c3F)C[C@H]2C)c(F)c1	> 66000	–
COc1ccc(C(=O)N2[C@H](C)CN(C(=O)c3ccc4cc(C)[nH]c4c3)C[C@H]2C)c(F)c1	–	IC50 ([2]; read-out: IC50): 1000 nM
COc1ccc(C(=O)N2C[C@@H](C)N(C(=O)c3ccc(OC(C)C)cc3F)[C@H](C)C2)c(F)c1	1400	–
COc1ccc(C(=O)N2CC3CC2CN3C(=O)c2ccc(OC)cc2F)c(F)c1	> 66000	–
COc1ccc(C(=O)N2[C@H](C)CN(C(=O)c3ccc4[nH]ccc4c3)C[C@H]2C)c(F)c1	> 66000	IC50 [2]: Not Active
COc1ccc(C(=O)N2[C@H](C)CN(C(=O)c3cc(OC)ccc3F)C[C@H]2C)c(F)c1	> 66000	–
COc1ccc(C(=O)N2CC(C)N(C(=O)c3ccc(OC)cc3F)CC2C)c(F)c1 (stereo not drawn)	11400	–
CCOc1ccc(C(=O)N2[C@H](C)CN(C(=O)c3ccc(OC)cc3F)C[C@H]2C)c(F)c1	380	–
COc1ccc(C(=O)N2CCCN(C(=O)c3ccc(OC)cc3F)CC2)c(F)c1	18900	–
COc1ccc(C(=O)N2[C@H](C)CN(C(=O)c3ccc4ccn(C)c4c3)C[C@H]2C)c(F)c1	–	IC50 [2]: Not Active
COc1ccc(C(=O)N2C[C@@H](C)N(C(=O)c3ccc(F)cc3F)[C@H](C)C2)c(F)c1	1300	–
Cc1csc(NC(=O)C2CCN(C(=O)N(C)Cc3ccccc3)CC2)n1	1500	hepatocyte CLint at 1 µM [3]: 35 µL/min/1e6 cells
COc1ccc(C(=O)N2[C@H](C)CN(C(=O)c3ccc4cc[nH]c4c3)C[C@H]2C)c(F)c1	66	Papp A→B at 2 h, 5 µM [4]: 12.3 ×10⁻⁶ cm/s; IC50 ([2]; read-out: IC50): 240 nM; IC50 [5]: ≥ 100000 nM; solubility kinetic [6]: 148 µM (≈ 60.6 µg/mL); hepatocyte CLint at 1 µM [3]: 8.7 µL/min/1e6 cells
CCOc1ccc(C(=O)N2C[C@@H](C)N(C(=O)c3ccc(OC)cc3F)[C@H](C)C2)c(F)c1	130	–
